Data published in ChEMBL document CHEMBL3421560, “Search for factors affecting antibacterial activity and toxicity of 1,2,4-triazole-ciprofloxacin hybrids” (Eur J Med Chem, 2015).
In brackets after ≈: the same amount, converted by molar mass.

Legend:
[1] = test system: Staphylococcus epidermidis; assay: Antimicrobial activity against Staphylococcus epidermidis ATCC 12228 after 18 hrs by broth microdilution method; format: functional; conditions: ATCC 12228, 18 h
Proteus mirabilis = assay: Antimicrobial activity against Proteus mirabilis ATCC 12453 after 18 hrs by broth microdilution method; format: functional; conditions: ATCC 12453, 18 h
Staphylococcus aureus [2] = assay: Ratio of MBC for methicillin-susceptible Staphylococcus aureus ATCC 25923 to MIC for methicillin-susceptible Staphylococcus aureus ATCC 25923; format: functional
Procedure, shortened: (§1)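 MBC taken as lowest concentration giving >99.9% CFU reduction of the initial inoculum; value is MBC divided by MIC for the same strain.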

Bacillus subtilis = assay: Antimicrobial activity against Bacillus subtilis […] after 18 hrs by broth microdilution method; format: functional
Klebsiella pneumoniae = assay: Antimicrobial activity against Klebsiella pneumoniae ATCC 13883 after 18 hrs by broth microdilution method; format: functional; conditions: ATCC 13883, 18 h
Staphylococcus aureus [3] = assay: Antimicrobial activity against methicillin-susceptible Staphylococcus aureus ATCC 6538 after 18 hrs by broth microdilution method; format: functional; conditions: ATCC 6538, 18 h
Staphylococcus aureus [4] = assay: Antimicrobial activity against Staphylococcus aureus Microbank 14001 after 18 hrs by broth microdilution method; format: functional; conditions: Microbank 14001, 18 h
Staphylococcus aureus [5] = assay: Antimicrobial activity against methicillin-susceptible Staphylococcus aureus ATCC 25923 after 18 hrs by broth microdilution method; format: functional; conditions: ATCC 25923, 18 h
Bacillus cereus = assay: Antimicrobial activity against Bacillus cereus ATCC 10876 after 18 hrs by broth microdilution method; format: functional; conditions: ATCC 10876, 18 h
Micrococcus luteus = assay: Antimicrobial activity against Micrococcus luteus ATCC 10240 after 18 hrs by broth microdilution method; format: functional; conditions: ATCC 10240, 18 h
Escherichia coli = assay: Antimicrobial activity against Escherichia coli ATCC 25922 after 18 hrs by broth microdilution method; format: functional; conditions: ATCC 25922, 18 h
Pseudomonas aeruginosa = assay: Antimicrobial activity against Pseudomonas aeruginosa ATCC 9027 after 18 hrs by broth microdilution method; format: functional; conditions: ATCC 9027, 18 h
Staphylococcus aureus [6] = assay: Ratio of MBC for methicillin-susceptible Staphylococcus aureus ATCC 6538 to MIC for methicillin-susceptible Staphylococcus aureus ATCC 6538; format: functional; procedure, shortened: as §1
Staphylococcus aureus [7] = assay: Ratio of MBC for Staphylococcus aureus Microbank 14001 to MIC for Staphylococcus aureus Microbank 14001; format: functional; procedure, shortened: as §1
HEK293 = assay: Cytotoxicity against HEK293 cells after 72 hrs by MTT assay; format: cell-based; conditions: Homo sapiens, HEK293, 48 h; in the assay text read “48 hrs” for “72 hrs”
Procedure, shortened: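 HEK-293 (ATCC CRL-1573) in MEM with 10% FBS plus penicillin/streptomycin, seeded 3 x 10^5 cells/well, 24 h at 37 °C, 5% CO2. Treated with compounds diluted from 50 mg/mL DMSO stock into medium with 2% FBS for 48 h. Viability by MTT formazan readout; EC50 relative to control cells, mean ± SD of three independent experiments.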

| SMILES | MIC [1] [µM] | MIC (Proteus mirabilis) [µM] | Ratio (Staphylococcus aureus [2]) | MIC (Bacillus subtilis) [µM] | MIC (Klebsiella pneumoniae) [µM] | MIC (Staphylococcus aureus [3]) [µM] | MIC (Staphylococcus aureus [4]) [µM] | MIC (Staphylococcus aureus [5]) [µM] | MIC (Bacillus cereus) [µM] | MIC (Micrococcus luteus) [µM] | MIC (Escherichia coli) [µM] | MIC (Pseudomonas aeruginosa) [µM] | Ratio (Staphylococcus aureus [6]) | Ratio (Staphylococcus aureus [7]) | EC50 (HEK293) [µM] |
| --- | --- | --- | --- | --- | --- | --- | --- | --- | --- | --- | --- | --- | --- | --- | --- |
| O=C(O)c1cn(C2CC2)c2cc(N3CCN(Cn4nc(-c5ccccc5O)n(-c5ccccc5)c4=S)CC3)c(F)cc2c1=O | 0.098 (≈ 0.06 µg/mL) | 0.024 (≈ 0.0147 µg/mL) | <=4 | 0.39 (≈ 0.239 µg/mL) | 0.049 (≈ 0.03 µg/mL) | 0.39 (≈ 0.239 µg/mL) | 0.19 (≈ 0.116 µg/mL) | 0.8 (≈ 0.49 µg/mL) | 0.098 (≈ 0.06 µg/mL) | 1.59 (≈ 0.974 µg/mL) | 0.012 (≈ 0.00735 µg/mL) | 0.39 (≈ 0.239 µg/mL) | <=4 | <=4 |  |
| O=C(O)c1cn(C2CC2)c2cc(N3CCN(Cn4nc(-c5ccccc5O)n(Cc5ccccc5)c4=S)CC3)c(F)cc2c1=O | 0.38 (≈ 0.238 µg/mL) | 0.024 (≈ 0.015 µg/mL) | <=4 | 0.048 (≈ 0.0301 µg/mL) | 0.096 (≈ 0.0602 µg/mL) | 0.19 (≈ 0.119 µg/mL) | 0.38 (≈ 0.238 µg/mL) | 0.38 (≈ 0.238 µg/mL) | 0.19 (≈ 0.119 µg/mL) | 1.56 (≈ 0.978 µg/mL) | 0.006 (≈ 0.00376 µg/mL) | 0.096 (≈ 0.0602 µg/mL) | <=4 | <=4 | 69.1 |
| O=C(O)c1cn(C2CC2)c2cc(N3CCN(Cn4nc(-c5ccccc5O)n(-c5ccc(F)cc5)c4=S)CC3)c(F)cc2c1=O | 0.38 (≈ 0.24 µg/mL) | 0.024 (≈ 0.0151 µg/mL) | <=4 | 0.19 (≈ 0.12 µg/mL) | 0.048 (≈ 0.0303 µg/mL) | 0.38 (≈ 0.24 µg/mL) | 0.19 (≈ 0.12 µg/mL) | 1.55 (≈ 0.978 µg/mL) | 0.19 (≈ 0.12 µg/mL) | 3.09 (≈ 1.95 µg/mL) | 0.011 (≈ 0.00694 µg/mL) | 0.095 (≈ 0.0599 µg/mL) | <=4 | <=4 |  |
| O=C(O)c1cn(C2CC2)c2cc(N3CCN(Cn4nc(-c5ccccc5O)n(-c5ccc(Cl)cc5)c4=S)CC3)c(F)cc2c1=O | 0.18 (≈ 0.116 µg/mL) | 0.011 (≈ 0.00712 µg/mL) | <=4 | 0.093 (≈ 0.0602 µg/mL) | 0.023 (≈ 0.0149 µg/mL) | 0.18 (≈ 0.116 µg/mL) | 0.093 (≈ 0.0602 µg/mL) | 0.76 (≈ 0.492 µg/mL) | 0.18 (≈ 0.116 µg/mL) | 1.51 (≈ 0.977 µg/mL) | 0.011 (≈ 0.00712 µg/mL) | 0.37 (≈ 0.239 µg/mL) | <=4 | <=4 |  |
| O=C(O)c1cn(C2CC2)c2cc(N3CCN(Cn4nc(-c5ccccc5O)n(Cc5ccc(Cl)cc5)c4=S)CC3)c(F)cc2c1=O | 0.091 (≈ 0.0602 µg/mL) | 0.046 (≈ 0.0304 µg/mL) | <=4 | 0.045 (≈ 0.0298 µg/mL) | 0.023 (≈ 0.0152 µg/mL) | 0.18 (≈ 0.119 µg/mL) | 0.36 (≈ 0.238 µg/mL) | 0.74 (≈ 0.489 µg/mL) | 0.091 (≈ 0.0602 µg/mL) | 1.48 (≈ 0.979 µg/mL) | 0.023 (≈ 0.0152 µg/mL) | 0.36 (≈ 0.238 µg/mL) | <=4 | <=4 |  |
| COc1ccc(-n2c(-c3ccccc3O)nn(CN3CCN(c4cc5c(cc4F)c(=O)c(C(=O)O)cn5C4CC4)CC3)c2=S)cc1 | 0.093 (≈ 0.0598 µg/mL) | 0.047 (≈ 0.0302 µg/mL) | <=4 | 0.093 (≈ 0.0598 µg/mL) | 0.047 (≈ 0.0302 µg/mL) | 0.37 (≈ 0.238 µg/mL) | 0.18 (≈ 0.116 µg/mL) | 0.76 (≈ 0.488 µg/mL) | 0.37 (≈ 0.238 µg/mL) | 1.52 (≈ 0.977 µg/mL) | 0.011 (≈ 0.00707 µg/mL) | 0.76 (≈ 0.488 µg/mL) | <=4 | <=4 |  |
| O=C(O)c1cn(C2CC2)c2cc(N3CCN(Cn4nc(-c5cccc(O)c5)n(-c5ccccc5)c4=S)CC3)c(F)cc2c1=O | 0.19 (≈ 0.116 µg/mL) | 0.024 (≈ 0.0147 µg/mL) | <=4 | 0.098 (≈ 0.06 µg/mL) | 0.049 (≈ 0.03 µg/mL) | 0.39 (≈ 0.239 µg/mL) | 0.39 (≈ 0.239 µg/mL) | 0.8 (≈ 0.49 µg/mL) | 0.19 (≈ 0.116 µg/mL) | 1.6 (≈ 0.98 µg/mL) | 0.012 (≈ 0.00735 µg/mL) | 0.19 (≈ 0.116 µg/mL) | <=4 | <=4 | 140 |
| O=C(O)c1cn(C2CC2)c2cc(N3CCN(Cn4nc(-c5cccc(O)c5)n(Cc5ccccc5)c4=S)CC3)c(F)cc2c1=O | 0.096 (≈ 0.0602 µg/mL) | 0.012 (≈ 0.00752 µg/mL) | <=4 | 0.048 (≈ 0.0301 µg/mL) | 0.048 (≈ 0.0301 µg/mL) | 0.19 (≈ 0.119 µg/mL) | 0.19 (≈ 0.119 µg/mL) | 0.38 (≈ 0.238 µg/mL) | 0.096 (≈ 0.0602 µg/mL) | 1.56 (≈ 0.978 µg/mL) | 0.006 (≈ 0.00376 µg/mL) | 0.19 (≈ 0.119 µg/mL) | <=4 | <=4 |  |
